Results reported in ChEMBL document CHEMBL4732250, “Investigations on substituted (2-aminothiazol-5-yl)(imidazo[1,2-a]pyridin-3-yl)methanones for the treatment of Alzheimer's disease” (Bioorg Med Chem, 2021).

Tests used:
Rattus norvegicus [1] = assay: Antiinflammatory activity in Sprague-Dawley rat acute model of carrageenan-induced paw edema assessed as inhibition of rat paw edema at 50 mg/kg, po pre treated for 1 hr followed by carrageenan-stimulation and measured after 3 hrs by plethysmometeric method relative to control; format: functional; details: time 4 hrs
Method in brief: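 SD rats of either sex, 150–200 g, n = 6, dosed orally in 0.2% agar suspension. After 1 h, 0.1 mL 1% carrageenan in saline injected into the left hind sub-plantar paw. Paw volume measured by mercury plethysmometer before and 3 h after injection. % edema inhibition calculated. Mean ± SEM.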

Rattus norvegicus [2] = assay: Antiinflammatory activity in Sprague-Dawley rat chronic model of formalin-induced paw edema assessed as inhibition of rat paw edema at 50 mg/kg, po pre treated for 1 hr followed by formalin-stimulation and measured after 5 days by plethysmometeric method relative to control; format: functional; details: 120 h, time 5 day
Method in brief: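 Chronic paw edema. Oral pre-dose in 0.2% agar; after 1 h, 0.1 mL 2% formalin in saline injected into the left hind sub-plantar paw, repeated on 5 consecutive days. Paw volume by plethysmometer. % inhibition of edema size relative to disease control, days 1–5. n = 6, mean ± SEM, one-way ANOVA with Tukey's test.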

Rattus norvegicus [3] = assay: Antiinflammatory activity in Sprague-Dawley rat acute model of carrageenan-induced paw edema assessed as inhibition of rat paw edema at 50 mg/kg, po pre treated for 1 hr followed by carrageenan-stimulation and measured after 3 hrs by plethysmometeric method relative to control

Cc1ccc2ncc(C(=O)c3sc(N)nc3C)n2c1
inhibition in vivo at 50 mg/kg (Rattus norvegicus [1]): 33%

Cc1nc(N)sc1C(=O)c1cnc2ccccn12
inhibition in vivo at 50 mg/kg (Rattus norvegicus [1]): 53%

Cc1ccn2c(C(=O)c3sc(N)nc3C)cnc2c1
inhibition in vivo at 50 mg/kg (Rattus norvegicus [1]): 66%

Cc1ccc2ncc(C(=O)c3sc(N)nc3-c3ccccc3)n2c1
inhibition in vivo at 50 mg/kg (Rattus norvegicus [1]): 77%

Cc1ccc2ncc(C(=O)c3sc(N)nc3N(C)C)n2c1
inhibition in vivo at 50 mg/kg (Rattus norvegicus [1]): 23%

Cc1ccn2c(C(=O)c3sc(N)nc3-c3ccccc3)cnc2c1
inhibition in vivo at 50 mg/kg (Rattus norvegicus [1]): 26%

Cc1ccc2ncc(C(=O)c3cnc(N)s3)n2c1
inhibition in vivo at 50 mg/kg (Rattus norvegicus [1]): 53%

Nc1nc(-c2ccccc2)c(C(=O)c2cnc3ccccn23)s1
inhibition in vivo at 50 mg/kg (Rattus norvegicus [1]): 40%

Cc1ccn2c(C(=O)c3cnc4ccccn34)cnc2c1
inhibition in vivo at 50 mg/kg (Rattus norvegicus [2]): 61% | inhibition in vivo at 50 mg/kg (Rattus norvegicus [3]): 67%

Cc1nc(N)sc1C(=O)c1cnc2c(C)cccn12
inhibition in vivo at 50 mg/kg (Rattus norvegicus [1]): 45%
